In ChEMBL document CHEMBL4257579, “Analogs of penfluridol as chemotherapeutic agents with reduced central nervous system activity” (Bioorg Med Chem Lett, 2018):

Assays:
[1] = target: T1, 5-hydroxytryptamine receptor 1D (Homo sapiens, UniProt P28221); test: Displacement of [3H]5-CT from human 5-HT1D receptor expressed in HEK293T cells by radioligand binding assay relative to control; type: cell-based; parameters: concentration or dose not given beside the values; settings: concentration not given here
NIH3T3 = test: Cytotoxicity against mouse NIH/3T3 cells assessed as reduction in cell viability after 72 hrs by MTT assay; type: cell-based; settings: NIH3T3, 72 h
How it was run: (§1)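 Cells exposed to compounds; viability read at 24, 48 and 72 h. Every experiment run in triplicate.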

[2] = target: T2, 5-hydroxytryptamine receptor 7 (Homo sapiens, UniProt P34969); test: Displacement of [3H]LSD from human 5-HT7A receptor expressed in HEK cells by radioligand binding assay; type: cell-based
[3] = target: Delta-type opioid receptor (Homo sapiens, UniProt P41143); test: Displacement of [3H]DADLE from human DOR expressed in HEK cells by radioligand binding assay relative to control; type: cell-based; parameters: concentration or dose not given beside the values; settings: concentration not given here
D(1A) dopamine receptor = D(1A) dopamine receptor (Homo sapiens, UniProt P21728); test: Displacement of [3H]SCH23390 from human dopamine D1 receptor expressed in HEK293T cells by radioligand binding assay; type: cell-based
D(3) dopamine receptor = D(3) dopamine receptor (Homo sapiens, UniProt P35462); test: Displacement of [3H]N-methylspiperone from human dopamine D3 receptor expressed in HEK293T cells by radioligand binding assay; type: cell-based
[4] = target: T3, 5-hydroxytryptamine receptor 2C (Homo sapiens) (UniProt P28335); test: Displacement of [3H]Mesulergine from human 5-HT2C receptor expressed in HEK293FlpIN cells by radioligand binding assay relative to control; type: cell-based; parameters: concentration or dose not given beside the values; settings: concentration not given here
T3 sequence (whole entry): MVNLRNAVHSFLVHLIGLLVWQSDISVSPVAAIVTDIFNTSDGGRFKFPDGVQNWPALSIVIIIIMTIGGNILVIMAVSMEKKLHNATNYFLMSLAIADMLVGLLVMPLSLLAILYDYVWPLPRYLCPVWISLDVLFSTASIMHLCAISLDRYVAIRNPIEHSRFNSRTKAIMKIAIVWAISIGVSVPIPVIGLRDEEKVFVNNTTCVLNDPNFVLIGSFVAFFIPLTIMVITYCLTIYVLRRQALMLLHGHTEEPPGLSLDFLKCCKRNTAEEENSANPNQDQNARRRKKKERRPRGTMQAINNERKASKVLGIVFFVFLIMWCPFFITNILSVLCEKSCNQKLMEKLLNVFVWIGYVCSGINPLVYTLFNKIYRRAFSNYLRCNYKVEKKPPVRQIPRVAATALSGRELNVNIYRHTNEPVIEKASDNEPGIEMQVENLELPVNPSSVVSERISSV

Histamine H2 receptor [5] = target: T4, Histamine H2 receptor (Homo sapiens, UniProt P25021); test: Displacement of [3H]Cimetidine from human H2 receptor expressed in HEK cells by radioligand binding assay; type: cell-based
[6] = target: T5, 5-hydroxytryptamine receptor 1A (Homo sapiens) (UniProt P08908); test: Displacement of [3H]-Way100635 from human 5HT1A receptor expressed in stable CHO cell membranes by radioligand binding assay relative to control; parameters: concentration or dose not given beside the values; settings: concentration not given here
T5 sequence (whole entry): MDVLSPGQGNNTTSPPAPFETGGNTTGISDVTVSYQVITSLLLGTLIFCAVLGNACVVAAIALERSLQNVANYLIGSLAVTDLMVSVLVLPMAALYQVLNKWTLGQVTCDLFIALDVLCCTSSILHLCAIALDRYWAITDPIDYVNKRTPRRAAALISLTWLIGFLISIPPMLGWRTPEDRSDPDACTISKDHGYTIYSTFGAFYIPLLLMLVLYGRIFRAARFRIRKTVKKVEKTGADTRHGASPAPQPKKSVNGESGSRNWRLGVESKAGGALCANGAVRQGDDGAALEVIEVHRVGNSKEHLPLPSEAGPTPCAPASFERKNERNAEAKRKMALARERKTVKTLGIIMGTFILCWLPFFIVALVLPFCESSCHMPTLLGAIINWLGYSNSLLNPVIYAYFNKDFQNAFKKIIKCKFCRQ

[7] = target: T1, 5-hydroxytryptamine receptor 1D; test: Displacement of [3H]5-CT from human 5-HT1D receptor expressed in HEK293T cells by radioligand binding assay; type: cell-based
[8] = tested on: Lewis lung carcinoma cell line; test: Cytotoxicity against mouse LLC cells harboring […] assessed as reduction in cell viability after 24 hrs by MTT assay; type: functional, cell-based; how it was run: as §1
Mu-type opioid receptor = Mu-type opioid receptor (Homo sapiens, UniProt P35372); test: Displacement of [3H]DAMGO from human MOR expressed in HEK cells by radioligand binding assay; type: cell-based
[9] = target: T6, 5-hydroxytryptamine receptor 2C (Homo sapiens, UniProt P28335); test: Displacement of [3H]Mesulergine from human 5-HT2C receptor expressed in HEK293FlpIN cells by radioligand binding assay; type: cell-based
T6 sequence (P28335 whole entry): T3 sequence (whole entry)

[10] = tested on: Lewis lung carcinoma cell line; test: Cytotoxicity against mouse LLC cells harboring […] assessed as reduction in cell viability after 48 hrs by MTT assay; type: functional, cell-based; how it was run: as §1
[11] = target: T7, 5-hydroxytryptamine receptor 1A (Homo sapiens, UniProt P08908); test: Displacement of [3H]-Way100635 from human 5HT1A receptor expressed in stable CHO cell membranes by radioligand binding assay
T7 sequence (P08908 whole entry): T5 sequence (whole entry)

[12] = target: Sodium-dependent noradrenaline transporter (Homo sapiens, UniProt P23975); test: Displacement of [3H]Nisoxetine from human NET expressed in HEK cells by radioligand binding assay; type: cell-based
[13] = target: Sodium-dependent serotonin transporter (Homo sapiens, UniProt P31645); test: Displacement of [3H]Citalopram from human SERT expressed in HEK cells by radioligand binding assay relative to control; type: cell-based
Histamine H2 receptor [14] = target: T4, Histamine H2 receptor; test: Displacement of [3H]Cimetidine from human H2 receptor expressed in HEK cells by radioligand binding assay relative to control; type: cell-based; parameters: concentration or dose not given beside the values; settings: concentration not given here
MDA-MB-231 [15] = test: Cytotoxicity against human MDA-MB-231 cells assessed as reduction in cell viability after 24 hrs by MTT assay; type: functional, cell-based; settings: MDA-MB-231, 24 h; how it was run: as §1
[16] = target: T8, D(4) dopamine receptor (Homo sapiens) (UniProt P21917); test: Displacement of [3H]N-methylspiperone from human dopamine D4 receptor by radioligand binding assay relative to control; parameters: concentration or dose not given beside the values; settings: concentration not given here
T8 sequence (whole entry): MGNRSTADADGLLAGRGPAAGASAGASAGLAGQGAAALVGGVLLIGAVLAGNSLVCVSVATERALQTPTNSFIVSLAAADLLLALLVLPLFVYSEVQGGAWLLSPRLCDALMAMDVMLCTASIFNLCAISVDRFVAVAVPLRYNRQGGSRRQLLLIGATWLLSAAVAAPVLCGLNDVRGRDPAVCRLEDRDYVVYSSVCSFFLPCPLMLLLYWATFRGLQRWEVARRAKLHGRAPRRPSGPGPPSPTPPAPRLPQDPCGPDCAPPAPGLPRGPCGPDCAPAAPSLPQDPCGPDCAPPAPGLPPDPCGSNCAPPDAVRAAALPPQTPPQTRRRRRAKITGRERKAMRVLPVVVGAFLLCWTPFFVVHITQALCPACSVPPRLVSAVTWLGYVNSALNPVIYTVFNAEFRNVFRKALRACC

[17] = target: T2, 5-hydroxytryptamine receptor 7; test: Displacement of [3H]LSD from human 5-HT7A receptor expressed in HEK cells by radioligand binding assay relative to control; type: cell-based
MDA-MB-231 [18] = test: Cytotoxicity against human MDA-MB-231 cells assessed as reduction in cell viability after 48 hrs by MTT assay; type: functional, cell-based; settings: MDA-MB-231, 48 h; how it was run: as §1

Chain of Delta-type opioid receptor (P41143 whole entry): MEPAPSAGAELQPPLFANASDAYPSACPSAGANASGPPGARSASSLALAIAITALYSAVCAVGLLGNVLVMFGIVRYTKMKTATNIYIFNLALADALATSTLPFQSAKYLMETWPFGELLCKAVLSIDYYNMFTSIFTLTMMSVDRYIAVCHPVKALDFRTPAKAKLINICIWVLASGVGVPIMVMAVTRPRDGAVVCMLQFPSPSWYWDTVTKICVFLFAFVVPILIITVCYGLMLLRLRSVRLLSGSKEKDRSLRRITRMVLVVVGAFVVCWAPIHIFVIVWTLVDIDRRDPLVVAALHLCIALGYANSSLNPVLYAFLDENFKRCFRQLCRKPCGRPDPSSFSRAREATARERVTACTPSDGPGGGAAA
T4 sequence (P25021 whole entry): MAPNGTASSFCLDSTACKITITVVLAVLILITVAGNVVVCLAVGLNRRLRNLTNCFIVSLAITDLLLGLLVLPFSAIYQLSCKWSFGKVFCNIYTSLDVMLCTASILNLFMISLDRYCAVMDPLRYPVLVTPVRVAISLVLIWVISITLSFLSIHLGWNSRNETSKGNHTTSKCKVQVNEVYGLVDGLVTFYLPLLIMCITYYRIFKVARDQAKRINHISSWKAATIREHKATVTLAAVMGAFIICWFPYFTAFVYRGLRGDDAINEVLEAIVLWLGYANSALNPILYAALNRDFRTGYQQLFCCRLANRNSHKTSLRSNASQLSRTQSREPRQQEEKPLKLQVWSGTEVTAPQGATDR
Chain of D(3) dopamine receptor (P35462 whole entry): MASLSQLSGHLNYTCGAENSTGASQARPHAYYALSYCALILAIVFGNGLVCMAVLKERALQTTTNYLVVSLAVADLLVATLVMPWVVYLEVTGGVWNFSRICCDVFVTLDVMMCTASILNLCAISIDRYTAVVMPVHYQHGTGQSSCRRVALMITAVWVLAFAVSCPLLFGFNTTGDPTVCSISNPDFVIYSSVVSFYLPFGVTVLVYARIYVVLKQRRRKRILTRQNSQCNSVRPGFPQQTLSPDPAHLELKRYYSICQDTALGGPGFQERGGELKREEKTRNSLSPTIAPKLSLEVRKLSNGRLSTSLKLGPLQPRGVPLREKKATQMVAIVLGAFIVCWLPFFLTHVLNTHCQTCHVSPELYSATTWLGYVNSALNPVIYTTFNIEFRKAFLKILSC
Chain of Mu-type opioid receptor (P35372 whole entry): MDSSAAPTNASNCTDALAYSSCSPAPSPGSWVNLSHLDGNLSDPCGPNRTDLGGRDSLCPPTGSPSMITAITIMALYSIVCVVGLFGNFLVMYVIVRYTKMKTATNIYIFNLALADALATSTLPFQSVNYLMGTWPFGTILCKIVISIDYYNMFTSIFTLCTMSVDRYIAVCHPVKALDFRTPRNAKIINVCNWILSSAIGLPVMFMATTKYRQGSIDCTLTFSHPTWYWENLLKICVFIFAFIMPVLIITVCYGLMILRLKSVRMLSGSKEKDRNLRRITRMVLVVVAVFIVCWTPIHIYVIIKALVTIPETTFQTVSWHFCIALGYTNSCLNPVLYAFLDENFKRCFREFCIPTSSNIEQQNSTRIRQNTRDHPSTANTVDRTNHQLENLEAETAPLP
Chain of D(1A) dopamine receptor (P21728 whole entry): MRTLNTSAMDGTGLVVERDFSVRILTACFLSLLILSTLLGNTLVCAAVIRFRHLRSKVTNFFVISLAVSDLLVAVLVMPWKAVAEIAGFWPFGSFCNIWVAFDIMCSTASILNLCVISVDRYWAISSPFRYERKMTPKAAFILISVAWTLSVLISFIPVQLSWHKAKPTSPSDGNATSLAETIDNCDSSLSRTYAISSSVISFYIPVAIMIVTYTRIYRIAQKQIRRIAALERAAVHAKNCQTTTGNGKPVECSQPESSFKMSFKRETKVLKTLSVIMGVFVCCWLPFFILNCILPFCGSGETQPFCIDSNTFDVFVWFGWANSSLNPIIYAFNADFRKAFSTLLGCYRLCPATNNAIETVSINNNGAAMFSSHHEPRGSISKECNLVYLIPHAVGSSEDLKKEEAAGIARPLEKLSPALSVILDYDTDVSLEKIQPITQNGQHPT
Chain of Sodium-dependent noradrenaline transporter (P23975 whole entry): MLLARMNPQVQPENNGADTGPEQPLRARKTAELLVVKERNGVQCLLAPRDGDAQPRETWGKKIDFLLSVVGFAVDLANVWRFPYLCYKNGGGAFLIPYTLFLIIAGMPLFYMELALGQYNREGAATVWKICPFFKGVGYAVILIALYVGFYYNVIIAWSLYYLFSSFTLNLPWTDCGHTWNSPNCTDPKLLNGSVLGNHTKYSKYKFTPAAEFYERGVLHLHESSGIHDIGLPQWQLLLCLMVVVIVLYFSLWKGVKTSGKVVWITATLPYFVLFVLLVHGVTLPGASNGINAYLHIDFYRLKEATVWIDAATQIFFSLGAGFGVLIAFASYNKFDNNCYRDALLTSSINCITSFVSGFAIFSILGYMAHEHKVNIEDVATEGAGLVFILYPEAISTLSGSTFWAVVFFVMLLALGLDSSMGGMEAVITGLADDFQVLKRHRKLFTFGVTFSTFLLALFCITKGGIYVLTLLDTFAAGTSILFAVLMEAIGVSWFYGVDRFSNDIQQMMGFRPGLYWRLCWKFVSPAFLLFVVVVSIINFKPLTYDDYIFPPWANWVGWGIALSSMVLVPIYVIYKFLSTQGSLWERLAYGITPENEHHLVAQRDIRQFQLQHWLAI
T2 sequence (P34969 whole entry): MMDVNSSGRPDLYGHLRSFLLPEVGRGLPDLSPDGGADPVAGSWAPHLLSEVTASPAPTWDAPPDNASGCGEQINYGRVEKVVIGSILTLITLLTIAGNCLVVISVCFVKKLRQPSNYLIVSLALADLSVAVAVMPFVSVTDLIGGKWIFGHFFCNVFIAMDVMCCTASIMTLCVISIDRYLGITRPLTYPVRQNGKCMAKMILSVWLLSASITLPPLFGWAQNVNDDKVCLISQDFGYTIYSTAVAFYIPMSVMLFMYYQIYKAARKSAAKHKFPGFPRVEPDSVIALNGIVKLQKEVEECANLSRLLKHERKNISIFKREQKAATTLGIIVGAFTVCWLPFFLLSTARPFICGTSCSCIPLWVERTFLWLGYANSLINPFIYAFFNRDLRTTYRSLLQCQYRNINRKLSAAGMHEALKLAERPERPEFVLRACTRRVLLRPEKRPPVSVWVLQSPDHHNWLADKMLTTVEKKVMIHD
Chain of Sodium-dependent serotonin transporter (P31645 whole entry): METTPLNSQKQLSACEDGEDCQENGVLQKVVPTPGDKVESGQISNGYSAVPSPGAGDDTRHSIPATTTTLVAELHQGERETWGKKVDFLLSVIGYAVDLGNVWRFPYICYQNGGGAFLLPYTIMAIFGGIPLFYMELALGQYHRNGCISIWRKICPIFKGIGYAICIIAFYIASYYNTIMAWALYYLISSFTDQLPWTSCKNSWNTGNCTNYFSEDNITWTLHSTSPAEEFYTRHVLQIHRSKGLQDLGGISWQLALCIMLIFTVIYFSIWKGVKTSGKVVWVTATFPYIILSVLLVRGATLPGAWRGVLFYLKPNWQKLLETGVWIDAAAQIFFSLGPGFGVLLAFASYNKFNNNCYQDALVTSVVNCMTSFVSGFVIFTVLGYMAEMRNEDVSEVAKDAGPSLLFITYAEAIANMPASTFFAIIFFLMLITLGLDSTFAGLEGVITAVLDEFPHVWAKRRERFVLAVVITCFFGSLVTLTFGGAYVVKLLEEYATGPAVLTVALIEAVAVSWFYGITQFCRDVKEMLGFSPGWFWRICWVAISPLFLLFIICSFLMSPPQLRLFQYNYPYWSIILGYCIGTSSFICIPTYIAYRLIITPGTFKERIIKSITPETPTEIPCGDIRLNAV
T1 sequence (P28221 whole entry): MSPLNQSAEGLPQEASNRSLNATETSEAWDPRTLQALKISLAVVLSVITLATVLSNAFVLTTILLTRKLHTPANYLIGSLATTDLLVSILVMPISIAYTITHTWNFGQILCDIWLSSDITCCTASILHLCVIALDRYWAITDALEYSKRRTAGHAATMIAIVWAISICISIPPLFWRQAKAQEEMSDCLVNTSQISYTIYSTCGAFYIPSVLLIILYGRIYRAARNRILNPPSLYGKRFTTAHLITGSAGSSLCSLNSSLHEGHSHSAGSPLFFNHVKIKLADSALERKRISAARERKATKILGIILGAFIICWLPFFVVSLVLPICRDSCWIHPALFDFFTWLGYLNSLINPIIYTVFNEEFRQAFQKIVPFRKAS

SMILES	inhibition [1] [%]	IC50 (NIH3T3) [µM]	Ki [2] [µM]	inhibition [3] [%]	Ki (D(1A) dopamine receptor) [µM]	Ki (D(3) dopamine receptor) [µM]	inhibition [4] [%]	inhibition [6] [%]	Ki ([7]; read-out: Ki) [µM]	IC50 [8] [µM]	Ki (Mu-type opioid receptor) [µM]	Ki [9] [µM]	IC50 [10] [µM]	Ki [11] [µM]	Ki [12] [µM]	inhibition (INH) [13] [%]	IC50 (MDA-MB-231 [15]) [µM]	inhibition [16] [%]	inhibition (INH) [17] [%]	IC50 (MDA-MB-231 [18]) [µM]	other results
OC1(c2ccc(Cl)c(C(F)(F)F)c2)CCN(CCCN(c2ccc(F)cc2)c2ccc(F)cc2)CC1	80.7	4	1.57	65.9	0.3	0.474	86.7	94.2	0.752	7	0.902	0.402	5.7	1.26	0.902	82.5	6.7	76.5	85.9	5	Ki (Histamine H2 receptor [5]; read-out: Ki): 0.252 µM; inhibition (Histamine H2 receptor [14]): 98.3%
COc1ccc(N(CCCCN2CCC(O)(c3ccc(Cl)c(C(F)(F)F)c3)CC2)c2ccc(OC)cc2)cc1	78.8	11.2	0.949	77.6	10	0.437	72.6	57.3	10	6.3	8.25	0.74	4	10	1.44	94	8.1	73	55.2	7.1	Ki (Histamine H2 receptor [5]): Not Active
OC1(c2ccc(Cl)c(C(F)(F)F)c2)CCN(CCCC=C(c2ccc(F)cc2)c2ccc(F)cc2)CC1		7.1	10	74.1		0.552	77.2	71.2		15.6	0.328	1.6	12	1.36			23.9	87.8	78.8	14.9	Ki (Histamine H2 receptor [5]; read-out: Ki): 0.526 µM; Ki [7]: Not Active; inhibition (Histamine H2 receptor [14]): 82.6%
OC1(c2ccc(Cl)c(C(F)(F)F)c2)CCN(CCCCCc2ccc(F)cc2)CC1	50	9.8	1.12				57.7	77.2	4.43	26.9	0.536	2.55	11.9	0.901			19.4	89.2	75.9	11.9	Ki (Histamine H2 receptor [5]; read-out: Ki): 0.401 µM; inhibition (Histamine H2 receptor [14]): 69.2%
OC1(c2ccc(Cl)c(C(F)(F)F)c2)CCN(CCCC(c2ccc(F)cc2)c2ccc(F)cc2)CC1 [PENFLURIDOL]	91.3	6.01	0.28	89.1	0.147	0.136	95.3	100	3.56	6	0.867	0.881	4.2	0.356	0.588	92.7	6.1	77.6	98.4	5	inhibition (Histamine H2 receptor [14]): 98.4%
OC1(c2ccc(Cl)c(C(F)(F)F)c2)CCN(CCCCN(c2ccc(F)cc2)c2ccc(F)cc2)CC1	70.6	6.4	0.812	68.9	10	0.782	77.5	82.2	1.07	10.8	10	1.13	10.6	1.09	0.458	72.7	11.3	86.1	57.1	11.5	Ki (Histamine H2 receptor [5]): Not Active
OC1(c2ccc(Cl)c(C(F)(F)F)c2)CCN(CCCC(c2ccccc2)c2ccccc2)CC1	83.3	9.8	0.326	82.7	0.135	0.062	82.9	97.2	0.628	11.4	0.07	2.13	6.6	0.481	0.518	83.7	9.3	98.9	82.1	8.7	Ki (Histamine H2 receptor [5]; read-out: Ki): 0.278 µM; inhibition (Histamine H2 receptor [14]): 89.5%
OC1(c2ccc(Cl)c(C(F)(F)F)c2)CCN(CCCCC(c2ccc(F)cc2)c2ccc(F)cc2)CC1	79.3	4.1	0.969	84.5	0.798	0.209	89	85	0.844	5.6	0.356	1.71	4.1	1.39	0.077	92.5	5.3	96.9	84.9	5.7	Ki (Histamine H2 receptor [5]; read-out: Ki): 0.546 µM; inhibition (Histamine H2 receptor [14]): 94%
